Screens as filed in PubChem.
Dynein transport – dynein cargo transport inhibition. 3617.4 mouse cells, GR-EGFP nuclear translocation imaging; test concentration mostly 20 µM; stimulated with dexamethasone, 1 µM; stronger effect = lower value. AID 1381. actives 0.47% (n = 220,000). z-score, hits read low;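 active = plate z-score of nuclear minus cytoplasmic receptor signal below a set negative limit, without overly bright fluorescence or cell loss, cut at about -3.5 in these data, passing the limit was not always enough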;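 note: z-score of nuclear minus cytoplasmic ring GR-EGFP intensity difference per well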
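Buffer or medium: tet-free medium with charcoal-stripped serum / Also added: dexamethasone agonist, 1.0 µM final, for 30 min / Timing: induction 48 h, compound 1 h, agonist 30 min / Measured by: high-content fluorescence imaging after fixation / Read-out: nuclear-to-cytoplasmic GR-EGFP distribution per well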
B2AR ag – human beta-2 adrenergic receptor agonism by FAP. P07550. Am2.2-beta2AR cells, FAP receptor internalization, flow cytometry. response, % (concentration not given with the values). actives 0.43% (n = 340,000). AID 504454;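 active = response above a set limit, near 3 SD of response in nonfluorescent compounds, cut at about 42% in these data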
Target sequence (P07550 whole entry, looked up): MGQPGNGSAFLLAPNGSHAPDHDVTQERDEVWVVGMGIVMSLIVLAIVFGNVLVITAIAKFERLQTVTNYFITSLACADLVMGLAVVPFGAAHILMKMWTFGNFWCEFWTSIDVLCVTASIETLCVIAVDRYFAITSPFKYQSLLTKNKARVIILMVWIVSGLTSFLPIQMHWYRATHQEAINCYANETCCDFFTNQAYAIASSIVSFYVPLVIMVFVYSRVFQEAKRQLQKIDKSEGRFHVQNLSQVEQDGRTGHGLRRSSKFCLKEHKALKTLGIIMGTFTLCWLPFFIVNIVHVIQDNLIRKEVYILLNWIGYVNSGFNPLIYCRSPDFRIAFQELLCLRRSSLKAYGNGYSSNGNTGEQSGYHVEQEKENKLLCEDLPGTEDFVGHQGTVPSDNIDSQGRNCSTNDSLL
TLR4 MyD88 comp – TLR4-MyD88 interaction inhibition in cells; actives 0.18% (n = 200,000); AID 861; inhibition, % at 8.4 µM; O00206+Q99836; HeLa CL3-4 TLR4/MyD88 BLA complementation, FRET ratio; in the data active = inhibition above about 25%;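 note: 0% = vehicle and 100% = reference inhibitor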
NOD2 RIPK2 PPI – inhibitors of human NOD2-RIPK2 interaction. O43353. CHO BLA complementation NOD2-RIPK2, CCF4 ratio. inhibition, % at 4.98 µM. actives 0.38% (n = 360,000); in the data active = inhibition above about 21%;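 note: 0% = vehicle only and 100% = reference blocker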
TLR9-MyD88 block – inhibitors of human TLR9-MyD88 binding; inhibition, % at 4.98 µM; Q9NR96+Q99836; actives 0.21% (n = 340,000); CHO BLA complementation TLR9-MyD88, CCF4 FRET ratio;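 active = inhibition above the mean over all tested compounds plus 3 SD, cut at about 21% in these data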;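 note: 0% = DMSO only wells and 100% = clavulanate BLA inhibitor control wells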
ABHD5 PLIN5 PPI – ABHD5-PLIN5 protein interaction inhibition. actives 0.78% (n = 360,000). Split G. princeps luciferase complementation, luminescence, 4 h. inhibition, % at 4 µM;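 active = inhibition above the mean inhibition across every tested compound plus 3 SD, cut at about 22% in these data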;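 note: 0% = DMSO only wells and the 100% control is not disclosed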
ABHD5 PLIN5 conf – ABHD5-PLIN5 interaction inhibition, confirmed. shares compounds with ABHD5 PLIN5 PPI. actives 67% (n = 2,200). biochemical ABHD5-PLIN5 interaction, luminescence. inhibition, % at 4 µM; in the data active = inhibition above about 23%;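 note: 0% = DMSO vehicle wells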
HNF4 counter – HNF4 split-luciferase signal hit, counter-screen | actives 77% (n = 2,200) | inhibition, % at 4 µM | HNF4 dimerization, luminescence, biochemical | shares compounds with ABHD5 PLIN5 PPI;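 active = mean inhibition across replicate wells exceeding the computed hit threshold, cut at about 13% in these data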;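 note: light from luciferase halves that rejoin when HNF4 fusion proteins dimerize; 0% = DMSO only wells and the 100% control is not given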
Numbers without * were called inactive; nt = no result shown; ! = a repeat was not active. A selection: hits, their analogues and other compounds. The true share with any hit is near 1.6%.

SMILES	Dynein transport	B2AR ag	TLR4 MyD88 comp	NOD2 RIPK2 PPI	TLR9-MyD88 block	ABHD5 PLIN5 PPI	ABHD5 PLIN5 conf	HNF4 counter
O=C(C=Cc1ccccc1)c1c[nH]c2ccccc2c1=O	nt	-5	nt	9	0	27*	74*	63*
CC(=O)Nc1ccc(C2=NNC(=Nc3ccc(S(=O)(=O)N4CCOCC4)cc3)SC2)cc1	0.35	3	nt	-3	-4	75*	59*	79*
CCCCOc1ccc(SCCCN2CCOCC2)cc1	nt	-9	nt	-12	-10	-6	nt	nt
COC(=O)c1c(NC(=S)NN2CCN(C)CC2)sc2c1CCC(C)C2 (configuration not stated)	1.9	29	-13	2	-9	25*	6	4
Nc1nc(-c2ccccc2)c(N=Nc2ccccc2Cl)s1	-1.4	14	-9	7	13	24*	26*	17*
Cc1cc(C)n(C(=O)c2cc([N+](=O)[O-])cc([N+](=O)[O-])c2)n1	nt	0	nt	0	-10	-1	nt	nt
Cc1ccc(C2C3=C(CC(C)(C)CC3=O)N=C3c4ccccc4C(=O)C32)cc1 (configuration not stated)	0.015	-6	-7	4	2	28*	58*	69*
CCOC(=O)c1c(-c2ccc(C)o2)csc1NC(=O)COC(=O)c1cccs1	-0.93	8	11	16	1	27*	10	28*
COc1ccccc1N(C)S(=O)(=O)c1ccc(C(=O)Nc2cccc(S(=O)(=O)N3CCOCC3)c2)cc1	nt	9	nt	-3	7	3	nt	nt
COc1cc2c(cc1NC(=O)CC1SC(N3CCCC3)=NC1=O)oc1ccccc12 (configuration not stated)	-1.8	5	-2	11	3	29*	16	10
CCn1c(SCC(=O)N/N=C/C=C/c2ccco2)nnc1-c1ccccc1	-0.39	-5	-5	3	0	31*	24*	44*
CC(C)n1c(=NC(=O)c2ccco2)c(C#N)cc2c(=O)n3ccccc3cc21	-1.3	6	-12	-29	-32	27*	29*	54*
O=Cc1ccc(-c2ccccc2C(=O)O)o1	-1.2	-7	-9	-2	17	18	nt	nt
NC1=NC(=O)/C(=C/c2cccc(F)c2)S1	nt	4	nt	-6	-2	1	nt	nt
O=C(CSc1n[nH]c(-c2ccccc2)n1)NC(=O)NCc1ccco1	-0.66	9	2	-2	5	23*	10	8
CC(C)C(NC(=O)C1(NC(=O)OCc2ccccc2)CCCC1)C(=O)O (configuration not stated)	nt	5	nt	-5	-4	4	nt	nt
O=C(Nc1cc(Cl)cc(Cl)c1)N[C@@H]1CC[C@@H](CCNS(=O)(=O)c2cccc(F)c2)O[C@@H]1CO	nt	nt	nt	-9	nt	-13	nt	nt
CCOc1ccccc1OCCCC(=O)Nc1nc2ccccc2[nH]1	-0.33	-11	9	2	-4	-5	nt	nt
COC(=O)/C=C/c1ccc2c(c1)S(=O)(=O)N(Cc1ccc(OC)cc1)[C@H]2CC(=O)OC	nt	3	nt	-10	3	5	nt	nt
Cc1ccc(/C=C2\C(=O)ON=C2c2ccccc2)o1	0.76	5	19	-7	nt	-4	nt	nt
Cc1nc(C(F)(F)F)ccc1C(=O)N1CCC(C)(C(=O)NS(=O)(=O)C2CC2)C1 (configuration not stated)	nt	nt	nt	-11	nt	-5	nt	nt
C#CCN1C=CC(=O)[C@@H](OC(=O)Nc2ccc(C)cc2)[C@H]1c1ccccc1Br	nt	6	nt	6	-6	0	nt	nt
Cn1c(=O)[nH]c(=O)c2c1nc(SCC(O)CO)n2Cc1ccccc1Cl (configuration not stated)	-0.12	18	8	-4	-9	39*	4	4
C#CCN(C[C@@H]1[C@@H](OC(=O)NCCCCCC)[C@@H](OC(=O)NCCCCCC)Cn2c(=O)ccc(=O)n21)S(=O)(=O)c1ccc(C)cc1	nt	nt	nt	5	2	34*	56*	-4
O=C(O)c1ccc2c(c1)C(=O)N(c1cccc(C(=O)/C=C/c3ccccc3)c1)C2=O	0.093	-2	-9	9	-3	46*	97*	91*
SMILES	Dynein transport	B2AR ag	TLR4 MyD88 comp	NOD2 RIPK2 PPI	TLR9-MyD88 block	ABHD5 PLIN5 PPI	ABHD5 PLIN5 conf	HNF4 counter
Nc1nc(Sc2ccc([N+](=O)[O-])c3nonc23)c2[nH]cnc2n1	nt	13	nt	-7	-14	53*	83*	110*
O=C(c1ccccc1)C(CCC(CN1CCOCC1)C(=O)c1ccccc1)CN1CCOCC1 (configuration not stated)	-6.1*	9	4	30*	10	58*	46*	102*
CCOC(=O)c1cc2c(=O)n3ccccc3nc2n(C(C)C)c1=NC(=O)c1ccco1	-1.2	1	8	-29	-12	41*	14	24*
CCC(=O)NC(c1ccccc1OC)c1ccc2cccnc2c1O (configuration not stated)	0.73	2	11	0	11	3	nt	nt
OCCN1CCN(CC(O)COc2ccc(Cl)cc2)CC1 (configuration not stated)	-1.7	5	-5	-19	-3	5	nt	nt
CC(C)(C)c1cc(=O)n(-c2ccccc2)[nH]1	-0.71	11	0	1	4	26*	-20	-17
COc1ccc(CN2C[C@@H](CO)O[C@@H](n3cnc4c(N5CCN(c6ccccc6)CC5)ncnc43)C2)cc1	nt	nt	nt	0	nt	-3	nt	nt
O=C(/C=C/c1ccccc1)c1ccc2c(c1)OCCCCO2	-2.3	7	24	7	-3	24*	53*	43*
O=C(/C=C/c1c(F)cccc1Cl)c1ccc(O)cc1	-1.5	12	nt	-5	2	39*	46*	48*
C#CCN(C[C@@H]1[C@@H](OC(=O)NCC2CCCCC2)[C@@H](OC(=O)NCC2CCCCC2)Cn2c(=O)ccc(=O)n21)S(=O)(=O)c1ccc(C)cc1	nt	nt	nt	6	7	42*	57*	18*
COc1nc(Cl)cn(-c2ccc(C)cc2)c1=O	-0.51	8	-7	4	5	0	nt	nt
COC(=O)[C@@]12C[C@@H](CC(=O)N3CCCCC3)C(=O)N(CCc3ccc(OC)c(OC)c3)C1=CCC(C)(C)C2	nt	nt	nt	-10	nt	3	nt	nt
CN1CCN(C2=Cc3ccc(Cl)cc3Sc3ccc(F)cc32)CC1	0.43	18	-8	-7	8	29*	19	1
Cc1[nH]nc2c1C(c1ccc(-c3ccccc3C#N)o1)C(C#N)=C(N)O2 (configuration not stated)	-0.96	11	14	6	-2	-2	nt	nt
CCCCCc1ccnc(CC(=O)c2ccc(OC)cc2)c1	nt	-3	nt	-3	-2	5	nt	nt
Cc1ccc(CC2(OCCN(C)C)CCC(C(C)(C)C)CC2)cc1 (configuration not stated)	nt	8	nt	-11	-1	26*	30*	2
